Measured values published in ChEMBL document CHEMBL1212820, “Novel hinge binder improves activity and pharmacokinetic properties of BRAF inhibitors” (J Med Chem, 2010).

Key:
[1] = Growth inhibition of human WM266.4 cells expressing BRAF V600E mutant after 5 days by SRB assay; assay type: functional; details: WM 266-4, 120 h
Method in brief: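 Antiproliferative SRB assay in WM266.4 (BRAF mutant), WM1361 (NRAS mutant) and D24 (BRAF/NRAS wild-type) melanoma cells, with GI50 derived from the assay.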

[2] = molecular target: T1, Serine/threonine-protein kinase B-raf (Homo sapiens, UniProt P15056, V600E); assay: Inhibition of B-Raf V600E mutant
Method in brief: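 Enzymatic IC50 determined in vitro against purified V600E BRAF.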

[3] = molecular target: T1, Serine/threonine-protein kinase B-raf; assay: Inhibition of BRAF V600E mutant-mediated ERK phosphorylation in human WM266.4 cells; assay type: cell-based
Method in brief: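 Cellular IC50 for inhibition of phosphoERK formation.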

T1 sequence (P15056 2-766 V600E limits assumed): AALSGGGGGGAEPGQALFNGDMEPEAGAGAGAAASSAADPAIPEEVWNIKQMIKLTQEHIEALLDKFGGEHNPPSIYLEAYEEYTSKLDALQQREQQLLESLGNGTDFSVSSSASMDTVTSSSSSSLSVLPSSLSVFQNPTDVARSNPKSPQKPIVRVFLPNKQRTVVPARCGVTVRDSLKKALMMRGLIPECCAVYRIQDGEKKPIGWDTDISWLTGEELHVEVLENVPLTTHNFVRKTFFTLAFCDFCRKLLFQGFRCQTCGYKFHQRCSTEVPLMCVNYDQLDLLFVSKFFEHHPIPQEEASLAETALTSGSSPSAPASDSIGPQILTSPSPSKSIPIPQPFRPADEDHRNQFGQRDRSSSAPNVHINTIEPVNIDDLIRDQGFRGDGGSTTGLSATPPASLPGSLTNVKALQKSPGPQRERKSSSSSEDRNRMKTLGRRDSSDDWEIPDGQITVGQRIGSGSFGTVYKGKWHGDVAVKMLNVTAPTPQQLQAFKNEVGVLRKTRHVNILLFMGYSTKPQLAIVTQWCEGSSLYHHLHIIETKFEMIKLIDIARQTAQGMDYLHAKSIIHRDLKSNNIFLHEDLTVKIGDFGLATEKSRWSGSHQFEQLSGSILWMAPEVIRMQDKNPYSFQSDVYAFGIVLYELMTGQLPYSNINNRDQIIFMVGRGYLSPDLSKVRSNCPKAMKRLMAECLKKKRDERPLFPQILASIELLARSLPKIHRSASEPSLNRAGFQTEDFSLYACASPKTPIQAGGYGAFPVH

CC(C)(C)c1cc(NC(=O)Nc2ccc(Oc3ccnc4nc(N)c(=O)[nH]c34)c3ccccc23)n(-c2ccccc2)n1
GI50 [1]: 18 nM
IC50 [2]: 405 nM
IC50 [3]: 36 nM

CC(C)(C)c1cc(NC(=O)Nc2ccc(Oc3ccnc4ncc(=O)[nH]c34)cc2F)n(-c2ccccc2)n1
GI50 [1]: 940 nM
IC50 [2]: 940 nM
IC50 [3]: 650 nM

CSc1cc(Oc2ccnc3[nH]c(=O)c(=O)[nH]c23)ccc1NC(=O)Nc1cc(C(F)(F)F)ccc1F
GI50 [1]: 190 nM
IC50 [2]: 2 nM
IC50 [3]: 550 nM

CN(C)c1cnc2c(Oc3ccc(NC(=O)Nc4cc(C(F)(F)F)ccc4F)c(F)c3)ccnc2n1
GI50 [1]: 55000 nM
IC50 [2]: 220 nM
IC50 [3]: 20000 nM

O=C(Nc1cccc(Oc2ccnc3ncc(=O)[nH]c23)c1)Nc1cc(C(F)(F)F)ccc1F
GI50 [1]: 6100 nM
IC50 [2]: 105 nM
IC50 [3]: > 100000 nM

Cc1nc2nccc(Oc3ccc(NC(=O)Nc4cc(C(C)(C)C)nn4-c4ccccc4)c4ccccc34)c2[nH]c1=O
GI50 [1]: 95 nM
IC50 [2]: 3000 nM
IC50 [3]: 141 nM

CC(C)(C)c1cc(NC(=O)Nc2cccc(Oc3ccnc4ncc(=O)[nH]c34)c2)n(-c2ccccc2)n1
GI50 [1]: 1600 nM
IC50 [2]: 640 nM
IC50 [3]: 1700 nM

CN(C)c1cnc2c(Oc3ccc(NC(=O)Nc4cc(C(C)(C)C)nn4-c4ccccc4)c(F)c3)ccnc2n1
GI50 [1]: 1100 nM
IC50 [2]: > 10000 nM
IC50 [3]: 1700 nM

O=C(Nc1cccc(Oc2ccnc3[nH]c(=O)cnc23)c1)Nc1cc(C(F)(F)F)ccc1F
GI50 [1]: 10000 nM
IC50 [2]: 40 nM
IC50 [3]: 10000 nM

Nc1nc2nccc(Oc3ccc(NC(=O)Nc4cc(C(F)(F)F)ccc4F)c(F)c3)c2[nH]c1=O
GI50 [1]: 6500 nM
IC50 [2]: 168 nM
IC50 [3]: 9900 nM

O=C(Nc1cc(C(F)(F)F)ccc1F)Nc1ccc(Oc2ccnc3nc(C(F)(F)F)c(=O)[nH]c23)c2ccccc12
GI50 [1]: 10000 nM
IC50 [2]: 1080 nM
IC50 [3]: 8500 nM

Cc1ccc(-n2nc(C(C)(C)C)cc2NC(=O)Nc2ccc(Oc3ccnc4[nH]c(=O)c(N)nc34)cc2F)cc1
GI50 [1]: 8 nM
IC50 [2]: 320 nM
IC50 [3]: 11 nM

O=C1CNc2nccc(Oc3ccc(NC(=O)Nc4cc(C(F)(F)F)ccc4F)cc3)c2N1
GI50 [1]: 1690 nM
IC50 [2]: 54 nM
IC50 [3]: 3500 nM

CN(C)c1nc2c(Oc3ccc(NC(=O)Nc4cc(C(F)(F)F)ccc4F)c(F)c3)ccnc2[nH]1
GI50 [1]: 116 nM
IC50 [2]: 25 nM
IC50 [3]: 6000 nM

Cn1nc(C(C)(C)C)cc1NC(=O)Nc1ccc(Oc2ccnc3[nH]c(=O)cnc23)cc1F
GI50 [1]: 760 nM
IC50 [2]: 17 nM
IC50 [3]: 620 nM

Cc1ccc(-n2nc(C(C)(C)C)cc2NC(=O)Nc2cccc(Oc3ccnc4[nH]c(=O)c(C)nc34)c2)cc1
GI50 [1]: 69 nM
IC50 [2]: 132 nM
IC50 [3]: 69 nM

O=C(Nc1ccc(Oc2ccnc3[nH]cnc23)cc1F)Nc1cc(C(F)(F)F)ccc1F
GI50 [1]: 4850 nM
IC50 [2]: 42 nM
IC50 [3]: 8500 nM

Cc1nc2nccc(Oc3ccc(NC(=O)Nc4cc(C(F)(F)F)ccc4F)c4ccccc34)c2[nH]c1=O
GI50 [1]: 8500 nM
IC50 [2]: 108 nM
IC50 [3]: 3400 nM

CSc1cc(Oc2ccnc3[nH]c(=O)c(C)nc23)ccc1NC(=O)Nc1cc(C(F)(F)F)ccc1F
GI50 [1]: 225 nM
IC50 [2]: 2 nM
IC50 [3]: 97 nM

Cc1ccc(-n2nc(C(C)(C)C)cc2NC(=O)Nc2ccc(Oc3ccnc4ncc(=O)[nH]c34)cc2)cc1
GI50 [1]: 670 nM
IC50 [2]: 2290 nM
IC50 [3]: 634 nM

CC(C)(C)c1cc(NC(=O)Nc2ccc(Oc3ccnc4nc(N5CCOCC5)cnc34)cc2F)n(-c2ccccc2)n1
GI50 [1]: 428 nM
IC50 [2]: 8200 nM
IC50 [3]: 750 nM

Cc1ccc(-n2nc(C(C)(C)C)cc2NC(=O)Nc2ccc(Oc3ccnc4[nH]c(=O)c(N)nc34)c3ccccc23)cc1
GI50 [1]: 77 nM
IC50 [2]: 150 nM
IC50 [3]: 7 nM

Cc1nc2nccc(Oc3ccc(NC(=O)Nc4cc(C(F)(F)F)ccc4F)c(F)c3)c2[nH]c1=O
GI50 [1]: 2700 nM
IC50 [2]: 258 nM
IC50 [3]: 20000 nM

CC(C)(C)c1cccc(C(=O)Nc2cccc(Oc3ccnc4ncc(=O)[nH]c34)c2)c1
GI50 [1]: 2540 nM
IC50 [2]: 34 nM
IC50 [3]: 3500 nM

Nc1nc2c(Oc3ccc(NC(=O)Nc4cc(C(F)(F)F)ccc4F)c4ccccc34)ccnc2[nH]c1=O
GI50 [1]: 15 nM
IC50 [2]: 5 nM
IC50 [3]: 49 nM

O=C(Nc1ccc(Oc2ccnc3[nH]c(=O)c(=O)[nH]c23)cc1F)Nc1cc(C(F)(F)F)ccc1F
GI50 [1]: 1450 nM
IC50 [2]: 5 nM
IC50 [3]: 600 nM

CNc1cnc2c(Oc3ccc(NC(=O)Nc4cc(C(F)(F)F)ccc4F)c(F)c3)ccnc2n1
GI50 [1]: 48000 nM
IC50 [2]: 107 nM
IC50 [3]: 45000 nM

O=C(Nc1ccc(Oc2ccnc3nc(N4CCOCC4)cnc23)cc1F)Nc1cc(C(F)(F)F)ccc1F
GI50 [1]: 1120 nM
IC50 [2]: 97 nM
IC50 [3]: 3800 nM

Cc1ccc(-n2nc(C(C)(C)C)cc2NC(=O)Nc2cccc(Oc3ccnc4ncc(=O)[nH]c34)c2)cc1
GI50 [1]: 345 nM
IC50 [2]: 580 nM
IC50 [3]: 780 nM

CSc1cc(Oc2ccnc3[nH]c(=O)c(C)nc23)ccc1NC(=O)Nc1cc(C(C)(C)C)nn1-c1ccc(C)cc1
GI50 [1]: 3 nM
IC50 [2]: 24 nM
IC50 [3]: 6 nM

Cc1nc2c(Oc3ccc(NC(=O)Nc4cc(C(F)(F)F)ccc4F)c(F)c3)ccnc2[nH]c1=O
GI50 [1]: 850 nM
IC50 [2]: 3 nM
IC50 [3]: 590 nM

O=C(Nc1ccc(Oc2ccnc3[nH]c(S)nc23)cc1F)Nc1cc(C(F)(F)F)ccc1F
GI50 [1]: 970 nM
IC50 [2]: 17 nM
IC50 [3]: 13000 nM

Cc1ccc(-n2nc(C(C)(C)C)cc2NC(=O)Nc2ccc(Oc3ccnc4[nH]c(=O)cnc34)c3ccccc23)cc1
GI50 [1]: 80 nM
IC50 [2]: 80 nM
IC50 [3]: 10 nM

O=C(Nc1ccc(Oc2ccnc3ncc(=O)[nH]c23)cc1F)Nc1cc(C(F)(F)F)ccc1F
GI50 [1]: 1800 nM
IC50 [2]: 76 nM
IC50 [3]: 69000 nM

Cc1nc2c(Oc3ccc(NC(=O)Nc4cc(C(C)(C)C)nn4-c4ccccc4)c4ccccc34)ccnc2[nH]c1=O
GI50 [1]: 57 nM
IC50 [2]: 67 nM
IC50 [3]: 8 nM

O=C(Nc1ccc(Oc2ccnc3[nH]c(=O)cnc23)cc1)Nc1ccc(Cl)c(C(F)(F)F)c1
GI50 [1]: 9100 nM
IC50 [2]: 11 nM
IC50 [3]: 4890 nM

CC(C)(C)c1cc(NC(=O)Nc2ccc(Oc3ccnc4ncc(=O)[nH]c34)c3ccccc23)n(-c2ccccc2)n1
GI50 [1]: 73 nM
IC50 [2]: 264 nM
IC50 [3]: 48 nM

CC(C)(C)c1cc(NC(=O)c2cccc(Oc3ccnc4[nH]c(=O)cnc34)c2)n(-c2ccccc2)n1
GI50 [1]: 2000 nM
IC50 [2]: 870 nM
IC50 [3]: 5000 nM

Cc1ccc(-n2nc(C(C)(C)C)cc2NC(=O)Nc2ccc(Oc3ccnc4[nH]c(=O)[nH]c34)cc2F)cc1
GI50 [1]: 46 nM

CSc1cc(Oc2ccnc3[nH]c(=O)c(C)nc23)ccc1NC(=O)Nc1cc(C(C)(C)C)nn1-c1ccccc1
GI50 [1]: 4 nM
IC50 [2]: 20 nM
IC50 [3]: 3 nM

Cc1nc2nccc(Oc3ccc(NC(=O)Nc4cc(C(C)(C)C)nn4-c4ccccc4)c(F)c3)c2[nH]c1=O
GI50 [1]: 430 nM
IC50 [2]: 8500 nM
IC50 [3]: 390 nM

O=C(Nc1cccc(Oc2ccnc3[nH]c(=O)cnc23)c1)c1cccc(OC(F)(F)F)c1
GI50 [1]: 9900 nM
IC50 [2]: 21 nM
IC50 [3]: 4000 nM

O=C(Nc1cccc(Oc2ccnc3ncc(=O)[nH]c23)c1)c1cccc(OC(F)(F)F)c1
GI50 [1]: 6800 nM
IC50 [2]: 306 nM
IC50 [3]: 37000 nM

CSc1cc(Oc2ccnc3[nH]c(=O)c(=O)[nH]c23)ccc1NC(=O)Nc1ccc(Cl)c(C(F)(F)F)c1
GI50 [1]: 220 nM
IC50 [2]: 3 nM
IC50 [3]: 590 nM

Cc1ccc(-n2nc(C(C)(C)C)cc2NC(=O)Nc2ccc(Oc3ccnc4[nH]nnc34)cc2F)cc1
GI50 [1]: 1980 nM
IC50 [2]: 1370 nM
IC50 [3]: 3100 nM

CC(C)(C)c1cc(NC(=O)Nc2ccc(Oc3ccnc4[nH]c(=O)c(N)nc34)c3ccccc23)n(-c2ccccc2)n1
GI50 [1]: 9 nM
IC50 [2]: 85 nM
IC50 [3]: 7 nM

CSc1cc(Oc2ccnc3[nH]c(=O)[nH]c23)ccc1NC(=O)Nc1cc(C(C)(C)C)nn1-c1ccc(C)cc1
GI50 [1]: 16 nM
